The source of these data is ChEMBL document CHEMBL2010675, “Discovery of GS-9451: an acid inhibitor of the hepatitis C virus NS3/4A protease” (Bioorg Med Chem Lett, 2012).

pEC50, pIC50: −log10 of the molar value. ≈ marks a conversion by molar mass, not a printed value.

The nature of data set [1]: Permeability from apical to basolateral side in human Caco2 cells. The class given is ADME, cell-based. The following applies: Caco-2, read-out: permeability.
The nature of data set [2]: Thermodynamic solubility of the compound at pH 2.2. The class given is physicochemical. The note with it: buffer, read-out: Therm_solubility.
Data set [3] is described as follows: Half life in dog at 1 mg/kg, iv. The following applies: in vivo. Also noted: dose 1 mg/kg, route intravenous. In kind it is ADME, organism-based, Canis lupus familiaris. In short, it runs like this: (§1)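 Dosed at 1.0 mg/kg iv and 4.0 mg/kg po; plasma drug levels followed to derive iv t1/2, oral AUC, clearance, Vdss and oral bioavailability (F).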
Data set [4] can be described thus: Permeability from basolateral to apical side in human Caco2 cells. In kind it is ADME, cell-based. The following applies: Caco-2, read-out: permeability.
Data set [5] in a line: Clearance in dog at 1 mg/kg, iv and 4 mg/kg, po. The class given is ADME, organism-based, Canis lupus familiaris. The following applies: in vivo. In short, it runs like this: as §1
The next data set relates to Canis familiaris. The experiment in a line: AUC in dog at 4 mg/kg, po. The note with it: in vivo. In kind it is ADME, organism-based, Canis lupus familiaris, Plasma. Also noted: dose 4 mg/kg, route oral. An outline of the steps:
as §1

Data set [6] relates to Hepatitis C virus. The experiment in a line: Inhibition of Hepatitis C virus genotype 1b NS3/4A protease. Also noted: species or system Hepatitis C virus subtype 1b.
In data set [7] the test system is Hepatitis C virus. The experiment in a line: Antiviral activity against Hepatitis C virus genotype 1b infected in human Huh cells by luciferase reporter gene based replicon assay. The class given is functional, organism-based, Hepacivirus hominis. An outline of the steps:
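EC50 from a cell-based assay in Huh-luc cells carrying a subgenomic HCV genotype 1b replicon, with luciferase reporter read-out.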

The nature of data set [8]: Volume of distribution at steady state in dog at 1 mg/kg, iv and 4 mg/kg, po. The class given is ADME, organism-based, Canis lupus familiaris. The following applies: in vivo, read-out: Vdss. In short, it runs like this:
as §1

Data set [9] can be described thus: Thermodynamic solubility of the compound at pH 7.3. The following applies: buffer, read-out: Therm_solubility. The class given is physicochemical.
A short description of data set [10]: Oral bioavailability in dog at 4 mg/kg. In kind it is ADME, organism-based, Canis lupus familiaris. The note with it: in vivo. In short, it runs like this:
as §1

For the compound `CC[C@@H]1C[C@]1(NC(=O)[C@@H]1C[C@@H](Oc2cc(-c3csc(NC(C)C)n3)nc3c(Cl)c(OCCN4CCOCC4(C)C)ccc23)CN1C(=O)[C@@H](NC(=O)O[C@@H]1C[C@@H]2C[C@@H]2C1)C(C)(C)C)C(=O)O`, in [1], the Papp A→B stood at 6.6 ×10⁻⁶ cm/s. Also, the solubility thermodynamic in data set [2] was 1900 µM (≈ 1780 µg/mL); in data set [9] it was 22 µM (≈ 20.6 µg/mL). Further, the half-life in data set [3] is 5.8 h. The Papp B→A in [4] stood at 10 ×10⁻⁶ cm/s. This compound had a clearance in data set [5] of 0.5 mL/min/kg. This compound had an AUC in the data set on Canis familiaris of 38.3 µM·h. Moreover, the pIC50 in the data set with Hepatitis C virus [6] was 8.38. In the data set on Hepatitis C virus [7], the pEC50 is 8.49. Further, the Vd in data set [8] amounted to 0.21 L/kg. This compound came in with a bioavailability in data set [10] of 24%.

With `CC[C@@H]1C[C@]1(NC(=O)[C@@H]1C[C@@H](Oc2cc(-c3csc(NC(C)C)n3)nc3c(Cl)c(OCCN4CCCCC4)ccc23)CN1C(=O)[C@@H](NC(=O)O[C@@H]1C[C@@H]2C[C@@H]2C1)C(C)(C)C)C(=O)O`, the Papp A→B in data set [1] was 6.7 ×10⁻⁶ cm/s. Further, the solubility thermodynamic was greater than 100 µM in data set [2] and 80 µM (≈ 72.7 µg/mL) in data set [9]. Besides, the half-life in data set [3] was 3 h. For the same compound, in [4], the Papp B→A was 20 ×10⁻⁶ cm/s. The same compound had a clearance in [5] of 2.17 mL/min/kg. In addition, the AUC in the data set with Canis familiaris came out at 19.7 µM·h. The same compound showed a pIC50 in the data set on Hepatitis C virus [6] of 7.60. The pEC50 with Hepatitis C virus [7] was 8.12. Further, the Vd in data set [8] was found to be 0.39 L/kg. The compound further came in with a bioavailability in data set [10] of 32%.

For the compound `CC[C@@H]1C[C@]1(NC(=O)[C@@H]1C[C@@H](Oc2cc(-c3csc(NC(C)C)n3)nc3c(Cl)c(OCCN4CC[C@@H](OC)C4)ccc23)CN1C(=O)[C@@H](NC(=O)O[C@@H]1C[C@@H]2C[C@@H]2C1)C(C)(C)C)C(=O)O`, the Papp A→B in [1] amounted to 6.1 ×10⁻⁶ cm/s. Besides, the values for the solubility thermodynamic in data set [2] and in data set [9] were greater than 100 µM and 59 µM (≈ 54.5 µg/mL), respectively. The half-life in [3] is 2.1 h. In addition, in data set [4], the Papp B→A worked out at 30 ×10⁻⁶ cm/s. Moreover, in data set [5], the clearance is 3.67 mL/min/kg. The compound also registered an AUC in the data set with Canis familiaris of 8.33 µM·h. The same compound gave a pIC50 with Hepatitis C virus [6] of 8.54. Moreover, in the data set with Hepatitis C virus [7], the pEC50 was 8.42. The Vd in data set [8] is 0.66 L/kg. In data set [10], this compound showed a bioavailability of 45%.
